Drawing on ChEMBL document CHEMBL1148866, “Design and synthesis of beta-methoxyacrylate analogues via click chemistry and biological evaluations” (2007), this text covers MIC and Activity for 6 compounds.

In brackets after ≈: the same amount, converted by molar mass. Bounds are passed on as bounds.

What all share (format): functional
The test system of one experiment is Alternaria brassicicola. In words: Antifungal activity against Alternaria brassicola. In outline:
(§1)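 MIC determined in 96-well plates. 1-mm diameter mycelial pieces were incubated in Czapek Dox minimal medium across a range of compound concentrations, and the MIC was read from mycelial growth.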

The test system of experiment [1] is Simplicillium lamellicola. As to the kind of experiment: Antifungal activity against Verticillium lamellicola. An outline of the steps: as §1
For another experiment, the system named is Aspergillus flavus. In words: Antifungal activity against Aspergillus flavus. In outline: as §1
In the next experiment the test system is Fusarium oxysporum. In words: Antifungal activity against Fusarium oxysporum. In outline:
as §1

The test system of the next experiment is Alternaria brassicae. As to the kind of experiment: Antifungal activity against Alternaria brassicae. An outline of the steps:
as §1

In another experiment the test system is Radish. In words: Effect on growth of Raphanus sativus assessed as length of hypocotyl at 50 ug/mL by seed germination assay.

For the compound `CO/C=C(/C(=O)OC)c1cc(Cl)ccc1Cn1cc(S(=O)(=O)c2ccc(C)cc2)nn1`, the MIC worked out at 500 µg/mL (≈ 1080 µM) against Alternaria brassicicola; 500 µg/mL (≈ 1080 µM) in experiment [1]; 500 µg/mL (≈ 1080 µM) in the experiment with Aspergillus flavus; 500 µg/mL (≈ 1080 µM) against Fusarium oxysporum; 400 µg/mL (≈ 866 µM) in the experiment on Alternaria brassicae. In the experiment with Radish, the Activity came out at 30.7 mm.
As for `CO/C=C(/C(=O)OC)c1cc(Cl)ccc1Cn1cc(-c2ccccc2)nn1`, the MIC in the experiment with Alternaria brassicicola is 1000 µg/mL (≈ 2610 µM); in experiment [1], 1500 µg/mL (≈ 3910 µM); with Aspergillus flavus, above 1500 µg/mL; against Fusarium oxysporum, 1000 µg/mL (≈ 2610 µM); against Alternaria brassicae, 1000 µg/mL (≈ 2610 µM). In the experiment on Radish, the Activity came out at 18.8 mm.
Take `CO/C=C(/C(=O)OC)c1ccccc1Oc1cc(Oc2ccccc2C#N)ncn1` [AZOXYSTROBIN]: the Activity with Radish is given as 2 mm.
As for `C#CS(=O)(=O)c1ccc(C)cc1`, the MIC (in the experiment with Alternaria brassicicola; in experiment [1]; against Aspergillus flavus; against Fusarium oxysporum; in the experiment with Alternaria brassicae) was 4 µg/mL (≈ 22.2 µM) each time. The Activity in the experiment on Radish stood at 56.2 mm.
For `CO/C=C(/C(=O)OC)c1cc(Cl)ccc1Cn1cc(C2=CCCCC2)nn1`, the MIC in the experiment with Alternaria brassicicola is 1000 µg/mL (≈ 2580 µM); in experiment [1], 1500 µg/mL (≈ 3870 µM); in the experiment with Aspergillus flavus it was above 1500 µg/mL; against Fusarium oxysporum, 1500 µg/mL (≈ 3870 µM); against Alternaria brassicae it was 1000 µg/mL (≈ 2580 µM). Besides, the Activity in the experiment on Radish is listed as 14 mm.
Regarding `CO/C=C(/C(=O)OC)c1cc(Cl)ccc1Cn1cc(-c2ccccc2C=O)nn1`, the MIC came to 1000 µg/mL (≈ 2430 µM) in the experiment on Alternaria brassicicola; 1000 µg/mL (≈ 2430 µM) in experiment [1]; 1500 µg/mL (≈ 3640 µM) in the experiment on Aspergillus flavus; 1000 µg/mL (≈ 2430 µM) with Fusarium oxysporum; 1000 µg/mL (≈ 2430 µM) against Alternaria brassicae. Also, the Activity in the experiment on Radish came to 25 mm.

What is called MIC is the lowest concentration found to suppress growth. High values mean weaker potency, low ones greater potency.
